# Test results from ChEMBL document CHEMBL2346503, “Synthesis and evaluation of novel (18)F-labeled spirocyclic piperidine derivatives as σ1 receptor ligands for positron emission tomography imaging” (J Med Chem, 2013).
# How the values were obtained:
# [1] = test system: Muscle tissue; test: Biodistribution in ICR mouse muscle at 370 kBq, iv after 2 mins by gamma-counting analysis; type: ADME, organism-based; details: in vivo
# Summary of the method: (§1)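 Male ICR mice, n = 5 per time point, given the radiotracer in saline (370 kBq, 0.1 mL) by intravenous injection. Killed by decapitation at 2, 30, 60 or 120 min. Organs were excised, weighed and gamma-counted with decay correction. Uptake is expressed as % injected dose per gram of wet tissue against diluted standards of the injected material; stomach and intestine are expressed as % injected dose per organ. Mean ± SD.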
# [2] = test system: Blood; test: Biodistribution in ICR mouse blood at 370 kBq, iv after 60 mins by gamma-counting analysis in presence of haloperidol relative to control; type: ADME, organism-based; details: in vivo, 1 h
# Summary of the method: (§2)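 Male ICR mice (n = 5) got saline or haloperidol (0.1 mL, 1.0 mg/kg) via tail vein 5 min before 370 kBq tracer iv. Tissues were taken 60 min later and γ-counted as %ID/g (intestine as %ID/organ). Control and blocked groups were compared by two-tailed independent Student's t test, p ≤ 0.05.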
# [3] = test system: Lung; test: Biodistribution in ICR mouse lung at 370 kBq, iv after 60 mins by gamma-counting analysis; type: ADME, organism-based; details: in vivo, 1 h; summary of the method: as §1
# [4] = test system: Spleen; test: Biodistribution in ICR mouse spleen at 370 kBq, iv after 120 mins by gamma-counting analysis; type: ADME, organism-based; details: in vivo, 2 h; summary of the method: as §1
# [5] = test system: Heart; test: Biodistribution in ICR mouse heart at 370 kBq, iv after 30 mins by gamma-counting analysis; type: ADME, organism-based; details: in vivo, 0.5 h
# Summary of the method: (§3)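 Male ICR mice (n = 5 per group) got 370 kBq tracer in 0.1 mL saline by iv injection. They were decapitated at 2, 30, 60 or 120 min, and organs were weighed and γ-counted. %ID/g was found against diluted aliquots of the injected dose, decay-corrected, and given as mean ± SD.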
# [6] = test system: Kidney; test: Biodistribution in ICR mouse kidney at 370 kBq, iv after 120 mins by gamma-counting analysis; type: ADME, organism-based; details: in vivo, 2 h; summary of the method: as §3
# [7] = test system: Spleen; test: Biodistribution in ICR mouse spleen at 370 kBq, iv after 60 mins by gamma-counting analysis in presence of haloperidol relative to control; type: ADME, organism-based; details: in vivo, 1 h
# Summary of the method: (§4)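 Male ICR mice, n = 5 per group, received saline (0.1 mL) or haloperidol (0.1 mL, 1.0 mg/kg) via tail vein 5 min before the radiotracer (370 kBq, 0.1 mL, iv). Killed by decapitation at 60 min. Tissues were excised, weighed and gamma-counted. Values are % ID/g (stomach as % ID/organ) and percent change versus saline controls, compared by two-tailed independent Student's t test, p ≤ 0.05.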
# [8] = test system: Blood; test: Biodistribution in ICR mouse blood at 370 kBq, iv after 2 mins by gamma-counting analysis; type: ADME, organism-based; details: in vivo; summary of the method: as §3
# [9] = test system: Spleen; test: Biodistribution in ICR mouse spleen at 370 kBq, iv after 30 mins by gamma-counting analysis; type: ADME, organism-based; details: in vivo, 0.5 h; summary of the method: as §1
# [10] = test system: Brain; test: Biodistribution in ICR mouse brain at 370 kBq, iv after 120 mins by gamma-counting analysis; type: ADME, organism-based; details: in vivo, 2 h; summary of the method: as §3
# [11] = test system: Brain; test: Biodistribution in ICR mouse brain at 370 kBq, iv after 60 mins by gamma-counting analysis in presence of haloperidol relative to control; type: ADME, organism-based; details: in vivo, 1 h; summary of the method: as §2
# [12] = test system: Blood; test: Biodistribution in ICR mouse blood at 370 kBq, iv after 60 mins by gamma-counting analysis; type: ADME, organism-based; details: in vivo, 1 h; summary of the method: as §3
# [13] = Ratio of drug uptake from ICR mouse brain to blood after 2 mins; type: ADME, tissue-based; details: brain and blood
# [14] = test system: Heart; test: Biodistribution in ICR mouse heart at 370 kBq, iv after 60 mins by gamma-counting analysis in presence of haloperidol relative to control; type: ADME, organism-based; details: in vivo, 1 h; summary of the method: as §2
# [15] = test system: Liver; test: Biodistribution in ICR mouse liver at 370 kBq, iv after 120 mins by gamma-counting analysis; type: ADME, organism-based; details: in vivo, 2 h; summary of the method: as §3
# [16] = test system: Brain; test: Biodistribution in ICR mouse brain at 370 kBq, iv after 2 mins by gamma-counting analysis; type: ADME, organism-based; details: in vivo; summary of the method: as §3
# [17] = test system: Liver; test: Biodistribution in ICR mouse liver at 370 kBq, iv after 2 mins by gamma-counting analysis; type: ADME, organism-based; details: in vivo; summary of the method: as §3
# [18] = test system: Muscle tissue; test: Biodistribution in ICR mouse muscle at 370 kBq, iv after 120 mins by gamma-counting analysis; type: ADME, organism-based; details: in vivo, 2 h; summary of the method: as §1
# [19] = test system: Kidney; test: Biodistribution in ICR mouse kidney at 370 kBq, iv after 60 mins by gamma-counting analysis; type: ADME, organism-based; details: in vivo, 1 h; summary of the method: as §3
# [20] = test system: Intestine; test: Biodistribution in ICR mouse intestine assessed per organ at 370 kBq, iv after 2 mins by gamma-counting analysis; type: ADME, organism-based; details: in vivo
# Summary of the method: (§5)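 Male ICR mice (n = 5) got 370 kBq iv in 0.1 mL saline and were decapitated at 2, 30, 60 or 120 min. Whole intestine was γ-counted and expressed as percent injected dose per organ, decay-corrected, mean ± SD.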
# [21] = test system: Brain; test: Biodistribution in ICR mouse brain at 370 kBq, iv after 60 mins by gamma-counting analysis; type: ADME, organism-based; details: in vivo, 1 h; summary of the method: as §3
# [22] = test system: Stomach; test: Biodistribution in ICR mouse stomach assessed per organ at 370 kBq, iv after 120 mins by gamma-counting analysis; type: ADME, organism-based; details: in vivo, 2 h; summary of the method: as §1
# [23] = test system: Muscle tissue; test: Biodistribution in ICR mouse muscle at 370 kBq, iv after 30 mins by gamma-counting analysis; type: ADME, organism-based; details: in vivo, 0.5 h; summary of the method: as §1
# [24] = test system: Kidney; test: Biodistribution in ICR mouse kidney at 370 kBq, iv after 60 mins by gamma-counting analysis in presence of haloperidol relative to control; type: ADME, organism-based; details: in vivo, 1 h; summary of the method: as §2
# [25] = test system: Stomach; test: Biodistribution in ICR mouse stomach assessed per organ at 370 kBq, iv after 30 mins by gamma-counting analysis; type: ADME, organism-based; details: in vivo, 0.5 h; summary of the method: as §1
# [26] = Lipophilicity, log D of the compound at pH 7.4 by shake flask method; type: physicochemical; details: buffer
# Summary of the method: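 Shake flask: radiotracer (370 kBq) in 3 mL 1-octanol plus 3 mL 0.05 M sodium phosphate buffer pH 7.4, vortexed 3 min at room temperature, then centrifuged. Both phases were gamma-counted and log D = log(cpm/mL octanol ÷ cpm/mL buffer). The octanol layer was repartitioned until values were consistent. Triplicate, repeated three times.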
# [27] = test system: Intestine; test: Biodistribution in ICR mouse intestine assessed per organ at 370 kBq, iv after 120 mins by gamma-counting analysis; type: ADME, organism-based; details: in vivo, 2 h; summary of the method: as §5
# [28] = test system: Brain; test: Biodistribution in ICR mouse brain at 370 kBq, iv after 30 mins by gamma-counting analysis; type: ADME, organism-based; details: in vivo, 0.5 h; summary of the method: as §3
# [29] = test system: Bone; test: Biodistribution in ICR mouse bone at 370 kBq, iv after 60 mins by gamma-counting analysis; type: ADME, organism-based, Bone element; details: in vivo, 1 h; summary of the method: as §3
# [30] = test system: Stomach; test: Biodistribution in ICR mouse stomach assessed per organ at 370 kBq, iv after 60 mins by gamma-counting analysis in presence of haloperidol relative to control; type: ADME, organism-based; details: in vivo, 1 h; summary of the method: as §4
# [31] = test system: Blood; test: Biodistribution in ICR mouse blood at 370 kBq, iv after 120 mins by gamma-counting analysis; type: ADME, organism-based; details: in vivo, 2 h; summary of the method: as §3
# [32] = test system: Bone; test: Biodistribution in ICR mouse bone at 370 kBq, iv after 2 mins by gamma-counting analysis; type: ADME, organism-based, Bone element; details: in vivo; summary of the method: as §3
# [33] = test system: Stomach; test: Biodistribution in ICR mouse stomach assessed per organ at 370 kBq, iv after 60 mins by gamma-counting analysis; type: ADME, organism-based; details: in vivo, 1 h; summary of the method: as §1
# [34] = test system: Intestine; test: Biodistribution in ICR mouse intestine assessed per organ at 370 kBq, iv after 60 mins by gamma-counting analysis in presence of haloperidol relative to control; type: ADME, organism-based; details: in vivo, 1 h; summary of the method: as §2
# [35] = Ratio of drug uptake from ICR mouse brain to blood after 120 mins; type: ADME, tissue-based; details: brain and blood
# [36] = test system: Stomach; test: Biodistribution in ICR mouse stomach assessed per organ at 370 kBq, iv after 2 mins by gamma-counting analysis; type: ADME, organism-based; details: in vivo; summary of the method: as §1
Structure (SMILES),Drug uptake [1] [% ID/g],Drug uptake [2] [%],Drug uptake [3] [% ID/g],Drug uptake [4] [% ID/g],Drug uptake [5] [% ID/g],Drug uptake [6] [% ID/g],Drug uptake [7] [%],Drug uptake [8] [% ID/g],Drug uptake [9] [% ID/g],Drug uptake [10] [% ID/g],Drug uptake [11] [%],Drug uptake [12] [% ID/g],Kp at 2 min [13],Drug uptake [14] [%],Drug uptake [15] [% ID/g],Drug uptake [16] [% ID/g],Drug uptake [17] [% ID/g],Drug uptake [18] [% ID/g],Drug uptake [19] [% ID/g],Drug uptake [20] [%ID],other results
[18F]CCOCCOCCOc1ccc(CN2CCC3(CC2)OCc2ccccc23)cc1,3.22,17,3.73,3.91,2.95,3.96,-32,1.97,7.64,3.91,-16,3.35,2.9,17,4.14,5.79,5.83,2.62,4.37,6.21,Drug uptake [21]: 4.63 % ID/g; Drug uptake [22]: 2.03 %ID; Drug uptake [23]: 2.42 % ID/g; Drug uptake [24]: 11%; Drug uptake [25]: 2 %ID; logD [26]: 1.9; Drug uptake [27]: 4.04 %ID; Drug uptake [28]: 5.2 % ID/g; Drug uptake [29]: 4.51 % ID/g; Drug uptake [30]: 28%; Drug uptake [31]: 3.52 % ID/g; Drug uptake [32]: 3.38 % ID/g; Drug uptake [33]: 1.45 %ID; Drug uptake [34]: 30%; Kp at 2 h [35]: 1.1; Drug uptake [36]: 2.19 %ID
[18F]CCOc1ccc(CN2CCC3(CC2)OCc2ccccc23)cc1,5.45,352,25.21,9.09,14.39,9.55,5,1.71,8.2,8.99,-58,0.8,4.7,-61,13.6,8.07,8.46,4.01,10.87,6.62,Drug uptake [21]: 9.1 % ID/g; Drug uptake [22]: 0.89 %ID; Drug uptake [23]: 4.59 % ID/g; Drug uptake [24]: -47%; Drug uptake [25]: 1.09 %ID; logD [26]: 2.41; Drug uptake [27]: 7.17 %ID; Drug uptake [28]: 9.32 % ID/g; Drug uptake [29]: 4.27 % ID/g; Drug uptake [30]: 208%; Drug uptake [31]: 1.2 % ID/g; Drug uptake [32]: 2.74 % ID/g; Drug uptake [33]: 0.9 %ID; Drug uptake [34]: -7%; Kp at 2 h [35]: 7.5; Drug uptake [36]: 1.45 %ID
